“Also recorded” adds a separate entry of the source.
Target: Bos taurus Arp2/3 complex (Bos taurus, UniProt A7MB62+P61157)
Test: Pyrene actin polymerization assay
Type: biochemical
Conditions: for increase in IC50 relative to 1 / inhibition of Arp2/3 complex (in words): actin polymerization assay; for increase in IC50 relative to 1: compared to 1
Procedure, shortened: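 Bovine Arp2/3 complex from calf thymus, activated by human N-WASp-VCA (residues 428-505, E. coli-expressed). Rabbit muscle actin, 30% pyrene-labelled at […], Mg/EGTA-exchanged. Polymerization started by adding Arp2/3 and VCA; final buffer 10 mM imidazole pH 7.0, 50 mM KCl, 1 mM EGTA, 1 mM MgCl2, 1 mM DTT. Read at ex 365/em 407 nm every 10 s for 45 min. Inhibitor tested up to 200 μM. IC50 from a fit of maximal rate (nM actin s⁻¹) versus concentration.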

Row | SMILES | IC50 | increase in IC50 relative to 1 | IC50 relative to 2 (higher IC50 than 2) | inhibition of Arp2/3 complex (in words)
1 | Cc1[nH]c2ccccc2c1CCNC(=O)c1ccc(O)cc1F [Compound 2, 2-fluoro-4-hydroxy-N-(2-(2-methyl-1H-indol-3-yl)ethyl)benzamide] | 4 ± 1 µM | – | – | –
2 | Cc1[nH]c2ccc(Cl)cc2c1CCNC(=O)c1ccccc1F [Compound 3, N-(2-(5-chloro-2-methyl-1H-indol-3-yl)ethyl)-2-fluorobenzamide] | 18 ± 5 µM | nearly double; also recorded: only slightly | – | –
3 | COc1ccc(C(=O)NCCc2c(C)[nH]c3ccccc23)c(F)c1 [Compound 4, 2-fluoro-4-methoxy-N-(2-(2-methyl-1H-indol-3-yl)ethyl)benzamide] | 19 ± 6 µM | nearly double | fivefold | –
4 | Cc1[nH]c2ccccc2c1CCNC(=O)c1ccc(Cl)cc1F [Compound 6, 4-chloro-2-fluoro-N-(2-(2-methyl-1H-indol-3-yl)ethyl)benzamide] | 32 ± 18 µM | approximately 3 fold | – | –
5 | Cc1[nH]c2ccccc2c1CCNC(=O)c1ccc(Cl)cc1 [Compound 7, 4-chloro-N-(2-(2-methyl-1H-indol-3-yl)ethyl)benzamide] | 181 ± 85 µM | 15-20 fold | – | greatly reduced or no inhibition
6 | Cc1[nH]c2ccccc2c1CCNC(=O)c1cccc(Cl)c1F [Compound 8, 3-chloro-2-fluoro-N-(2-(2-methyl-1H-indol-3-yl)ethyl)benzamide] | 238 ± 91 µM | 15-20 fold | – | –
7 | Cc1[nH]c2ccccc2c1CCNC(=O)c1ccccc1Cl [Compound 10, 2-chloro-N-(2-(2-methyl-1H-indol-3-yl)ethyl)benzamide] | – | – | – | greatly reduced or no inhibition; also recorded: completely abolishes inhibition
8 | Cc1[nH]c2ccccc2c1CCNC(=O)c1cccc(Cl)c1 [Compound 11, 3-chloro-N-(2-(2-methyl-1H-indol-3-yl)ethyl)benzamide] | – | – | – | greatly reduced or no inhibition
